ABCG2 inh: human ABCG2 inhibition, ABCB1 as counter-screen; inhibition, % at 6.6 µM; IgMXP3 cells, JC-1 efflux, flow cytometry; hit rate 0.1% among 190,000; Q9UNQ0; AID 1325;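 active = inhibition above 80%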;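 also: 0% = DMSO and 100% = nicardipine control wells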
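material = IgMXP3 (ABCG2) plus far-red-tagged CCRF-Adr (ABCB1) cells | amount = 3 million cells/mL, equal mix of both lines | also added = JC-1 transporter substrate | dosing = one concentration, 6.6 µM final | schedule = 10 min at 25 °C | measured by = flow cytometric JC-1 green MFI at 530 nm | read-out basis = percent efflux inhibition, scaled nicardipine 100% to DMSO 0%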
Calb biofilm kill: mixture kills Candida albicans biofilm cells; C. albicans biofilm persisters + clotrimazole, fluorescence viability; primary screen in compound mixtures of four per well; inhibition, % at 7.6 µM; hit rate 0.02% among 120,000; AID 1242;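 active = inhibition above 30.3% in the primary screen of four-compound pools, then above 30% when the compound was retested; inconclusive = passed the primary limit but could not be retested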;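 also: compounds exposed to preformed 24 h biofilms for 48 h; 0% = untreated biofilm control and 100% = clotrimazole plus chlorhexidine kill blank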
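Test system: C. albicans CAF4-2 wild-type biofilms; buffer or medium: RPMI/MOPS medium, pH 7.0; schedule: 24 h biofilm formation, then 48 h compound exposure, 37 °C; detection: Alamar Blue fluorescence; measure: percent inhibition of biofilm viability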
ROMK mod: modulators of human ROMK potassium channel | P48048 | hit rate 2% among 130,000 | B-score at 10 µM | Tet-inducible ROMK, thallium flux fluorescence; actives lie on both sides | AID 1918;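 active = signal ratio slope over the read window, or its plate-corrected B-score, at least 3 SD from the plate mean, either direction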;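 also: B-score of the F/F0 ratio slope over 7 to 12 s after thallium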
zfTRPN1 agonist: zebrafish TRPN1 (NompC) channel agonism | HEK293 zebrafish TRPN1-YFP, Fluo-8 calcium fluorescence; 100% = response to 87 µM carbachol | activation, % at 3 µM | hit rate 0.18% among 220,000 | AID 1424;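 active = activation above its plate's cutoff, the mean activation of test wells on that plate plus 3 SD, cut at about 19% in these data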;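 also: 0% = DMSO alone and 100% = 87 µM carbachol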
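Material: zebrafish TRPN1-YFP in HEK293 cells. Doses: one dose of 3 µM, 0.3% DMSO. Incubation: dye 1 h 37 °C plus 30 min RT. Measured by: intracellular calcium fluorescence with Fluo-8.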
ABCB1 block: human ABCB1 inhibition, ABCG2 as counter-screen | inhibition, % at 6.6 µM | P08183 | hit rate 0.067% among 190,000 | CCRF-Adr cells, JC-1 efflux, flow cytometry | AID 1326; in the data active = inhibition above about 40%;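 also: 0% = vehicle and 100% = reference inhibitor; higher value means more JC-1 retained so stronger ABCB1 efflux block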
TRPML3 agonist: agonists of human TRPML3 channel; HEK293 TRPML3-YFP, Fluo-8 calcium fluorescence; 100% = the carbachol control signal; Q8TDD5; activation, % at 3 µM; hit rate 0.29% among 220,000;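 active = activation above its plate's cutoff, the mean activation of the plate's test wells plus 3 SD, cut at about 12% in these data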;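 also: 0% = DMSO only wells and 100% = carbachol wells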
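Test system: HEK293 cells stably carrying human TRPML3-YFP; Doses: single dose, 3 µM final nominal compound, 0.3% DMSO final; Schedule: dye loading 1 h 37 °C then 30 min ambient, 125 s read; Technique: Fluo-8 calcium fluorescence; Benchmarks: high control carbachol 87 µM, low control DMSO.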
ROMK retest: retested hit modulating human ROMK potassium channel; AID 1917; normalized thallium flux (F/F0 slope) at 10 µM; ROMK thallium flux, fluorescence ratio; hits give low values; hit rate 54% among 3,000; shares compounds with ROMK mod;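 active = Flux at 10 µM at least 3 SD below or above vehicle control mean in one or both replicates; inconclusive = no clear call, values can overlap the other calls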
Numbers without * were called inactive; ? = inconclusive; nt = no result shown. The sample as a whole holds a higher share of hits than the screen did.

SMILES | ABCG2 inh | Calb biofilm kill | ROMK mod | zfTRPN1 agonist | ABCB1 block | TRPML3 agonist | ROMK retest
C=CCN1C(=O)NC(=O)/C(=C/c2cc3c4c(c2)CCCN4CCC3)C1=O | -2 | 12 | -4.3* | 0 | 0 | 1 | 0.056*
CCN(CC)c1ccc(N=Cc2c(O)n(-c3ccccc3)c(=O)[nH]c2=O)cc1 | nt | 25 | -0.28 | 1 | nt | 0 | nt
CCOC(=O)C1=C(N)Oc2cc(C)oc(=O)c2C12C(=O)N1c3c(cccc32)C(C)CC1(C)C (stereo unspecified) | 3 | nt | -4.8* | 2 | 2 | -1 | 0.06*
COc1ccc(Cc2c(O)[nH]c(=O)[nH]c2=O)c(OC)c1 | nt | -1 | -0.095 | 2 | nt | 1 | nt
CCN1CCN(Cc2ccc(OC(F)(F)F)cc2)CC1 | 3 | nt | nt | 0 | 0 | 0 | nt
C[C@@H]1O[C@@H](O[C@H]2C[C@@H](O)[C@]3(CO)[C@H]4[C@H](O)C[C@]5(C)[C@@H](C6COC(=O)C6)CC[C@]5(O)[C@@H]4CC[C@]3(O)C2)[C@H](O)[C@H](O)[C@H]1O (stereo partly specified) | -3 | 14 | nt | 0 | -1 | 0 | 0.064*
CC(C)n1c(O)c(C=NCc2ccccc2)c(=O)[nH]c1=S | nt | 12 | nt | 1 | nt | 0 | nt
COC(=O)[C@@]1(C#N)[C@@H]2C=CC(C(C)=O)=CN2[C@@H](C(N)=O)[C@@H]1c1ccc(F)cc1 | nt | 18 | nt | 2 | nt | 1 | nt
Cn1ccc(NC(=O)CCl)n1 | 0 | 9 | nt | 1 | 0 | 0 | nt
CCOc1cc(CNC(C)C(O)c2ccccc2)cc(Cl)c1OCC (stereo unspecified) | 0 | 9 | -2.8* | 2 | 1 | 0 | 0.059*
CC(C)(C)c1cc([N+](=O)[O-])cc(C(C)(C)C)c1O | 4 | 16 | nt | 17 | 1 | 11 | 0.081
Cc1ccc(CN2C3CCCC2CC(NC(=O)Nc2cccc(F)c2)C3)cc1 (stereo unspecified) | 1 | 5 | -3.2 | 9 | 1 | 4 | nt
O=c1[nH]c(=O)n(Cc2ccccc2Cl)c(O)c1/C=C1/C=CC=N1 | 0 | 2 | 2.6* | 0 | 0 | 1 | ?
CCCN1CC(C)C(OC(C)=O)(c2ccccc2)CC1C (stereo unspecified) | 2 | 9 | nt | 0 | 0 | 1 | nt
CC(C)NC(C)C(=O)C12CC3CC(CC(C3)C1)C2 (stereo unspecified) | 14 | nt | 1.6* | 0 | 1 | 0 | ?
CCOc1ccccc1-n1c(O)c(C=Nc2ccc(N(CC)CC)cc2)c(=O)[nH]c1=O | 2 | nt | 2.7* | 1 | 1 | 0 | 0.08
CCOC(=O)C1=C(N)OC2=C(C(=O)CCC2)C12C(=O)Nc1ccccc12 (stereo unspecified) | 0 | nt | nt | 0 | 0 | 0 | nt
COc1ccccc1OP(=O)(Nc1cccnc1)Oc1ccccc1OC | -5 | 6 | nt | 2 | 1 | -1 | 0.062*
CS(=O)(=O)N1CCN(C(=N)N[N+](=O)[O-])CC1 | 2 | 2 | -2.6* | 1 | 0 | 1 | 0.081
CCC(=NCCOc1ccc(Cl)cc1)c1c(O)n(C)c(=O)n(C)c1=O | 3 | nt | -3.1* | 8 | 0 | 3 | 0.066*
CC1CC(OC(=O)c2ccccc2)(c2ccccc2)C(C)CN1C (stereo unspecified) | nt | 23 | nt | 1 | nt | 0 | 0.07
CC(=NCc1cccnc1)c1c(O)n(-c2ccc(Cl)cc2)c(=O)[nH]c1=O | nt | 8 | 0.7 | 0 | nt | 1 | nt
COc1ccc(N2C(=O)/C(=C/C=C/c3ccccc3[N+](=O)[O-])C(=O)NC2=S)cc1 | -2 | 15 | -0.44 | 0 | -1 | -1 | nt
COc1cccc(NP(=O)(Oc2ccc(Cl)cc2)Oc2ccc(Cl)cc2)c1 | 2 | -13 | 1.3 | -1 | 0 | 0 | nt
CCN(CC)c1ccc(N=Cc2c(O)n(Cc3ccccc3)c(=O)[nH]c2=O)cc1 | 63 | 15 | -8.3* | 0 | 1 | 0 | 0.049*
SMILES | ABCG2 inh | Calb biofilm kill | ROMK mod | zfTRPN1 agonist | ABCB1 block | TRPML3 agonist | ROMK retest
Cc1nn(Cc2ccccc2)c(C)c1C(=O)NC1CCCc2ccccc21 (stereo unspecified) | 8 | 26 | nt | 1 | 1 | 0 | nt
C1=C(c2c[nH]c3ccccc23)CCN(Cc2ccccc2)C1 | 1 | 11 | -3.7* | 0 | 0 | 1 | 0.05*
COc1cc2c(cc1OC)[C@@H]1C(=O)c3ccc4c(c3O[C@@H]1CO2)C[C@H](C(C)C)O4 | nt | -12 | nt | 5 | nt | 3 | 0.064*
CN(C)C(Cc1ccccc1)C(=O)c1cccs1 (stereo unspecified) | 1 | -13 | 1 | -1 | 0 | 0 | nt
CC(=O)c1cn(Cc2ccccc2C#N)c2ccccc12 | 0 | 29 | nt | 7 | 1 | 4 | nt
O=C(CN1CC=C(c2ccccc2)CC1)Nc1cc(Cl)ccc1Cl | 4 | 11 | -0.51 | 0 | 1 | 0 | nt
Cc1cc(NC(=O)CCl)on1 | 7 | 5 | 0.01 | 1 | 2 | 1 | nt
CCOC(=O)C1=C(N)OC2=C(C(=O)CCC2)C12C(=O)N1c3c(ccc(C)c32)C(C)=CC1(C)C (stereo unspecified) | 17 | nt | -5.9* | 0 | 9 | 0 | 0.059*
Cc1cccn2c(=O)c3cc(C(=O)N4CCC5(CC4)OCCO5)n(C)c3nc12 | 4 | nt | 5.3* | -1 | 0 | 1 | 0.094
NP(=O)(OCC(F)(F)F)Oc1cccc2ccccc12 (stereo unspecified) | 8 | 17 | -1 | 2 | 1 | 0 | nt
COC1CC(OC2CCC3(C)C(CCC4C3CCC3(C)C(C5=CC(=O)OC5)C(OC(C)=O)CC43O)C2)OC(C)C1OC1OC(COC2OC(CO)C(O)C(O)C2O)C(O)C(O)C1O (stereo unspecified) | nt | 15 | nt | nt | nt | nt | ?
NP(=O)(Oc1ccccc1Cl)Oc1ccccc1Cl | 0 | 12 | -3.1* | -1 | 0 | 0 | 0.064*
CC(NCc1ccc(Cl)c(Cl)c1)C(O)c1ccccc1 (stereo unspecified) | 1 | nt | -2.6 | -1 | 0 | 0 | nt
OC(COCc1ccc(Cl)cc1)CN1CC=C(c2ccccc2)CC1 (stereo unspecified) | 2 | nt | -3.3* | 2 | 1 | 1 | 0.06*
CCCC(C)n1[nH]c(=O)c2c1NC(=O)CSC2c1ccc(OC)cc1 (stereo unspecified) | 2 | nt | 2.3* | 0 | 1 | -2 | ?
CCCCCCOc1ccc(CN2CCN(CC)CC2)cc1 | 3 | nt | -3.9* | 1 | 0 | 1 | 0.06*
CCC(=NCCN1CCCCC1)c1c(O)n(C)c(=O)n(C)c1=O | 2 | nt | 1.1 | 1 | 1 | 0 | nt
